From PMC9055608 (RSC Advances, 2020)

How the values were obtained:
[1] = test system: SKBR3; test: MTT cell proliferation assay, SKBR3; type: cell-based, human; details: SKBR3, breast; MTT, 72 h
Method in brief: (§1)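 ATCC lines grown in DMEM or RPMI-1640 with 10% heat-inactivated FBS and 1% penicillin/streptomycin at 37 °C, 5% CO2. Log-phase cells seeded at about 4000–5000/well and left to adhere 24 h. Sextuplicate wells, 72 h. MTT for 4 h, then DMSO and absorbance. IC50 taken from dose–response curves.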

[2] = test system: MDA-MB231; test: MTT cell proliferation assay, MDA-MB231; type: cell-based, human; details: MDA-MB231, breast; MTT, 72 h
Method in brief: as §1

[3] = test system: MCF-7; test: MTT cell proliferation assay, MCF-7; type: cell-based, human; details: MCF-7, breast; MTT, 72 h
Method in brief: as §1

[4] = test system: MDA-MB453; test: MTT cell proliferation assay, MDA-MB453; type: cell-based, human; details: MDA-MB453, breast; MTT, 72 h
Method in brief: as §1

[5] = test system: Calu-3; test: MTT cell proliferation assay, Calu-3; type: cell-based, human; details: Calu-3, lung; MTT, 72 h
Method in brief: as §1

[6] = test system: A-549; test: MTT cell proliferation assay, A-549; type: cell-based, human; details: A-549, lung; MTT, 72 h
Method in brief: as §1

[7] = test system: SKMEL-28; test: MTT cell proliferation assay, SKMEL-28; type: cell-based, human; details: SKMEL-28, skin; MTT, 72 h
Method in brief: as §1

[8] = test system: HT-29; test: MTT cell proliferation assay, HT-29; type: cell-based, human; details: HT-29, colon; MTT, 72 h
Method in brief: as §1

[9] = test system: DU-145; test: MTT cell proliferation assay, DU-145; type: cell-based, human; details: DU-145, prostate; MTT, 72 h
Method in brief: as §1

[10] = test system: A375; test: MTT cell proliferation assay, A375; type: cell-based, human; details: A375, melanoma; MTT, 72 h
Method in brief: as §1

[11] = test system: SKOV3; test: MTT cell proliferation assay, SKOV3; type: cell-based, human; details: SKOV3, ovary; MTT, 72 h
Method in brief: as §1

[12] = test system: N87; test: MTT cell proliferation assay, N87; type: cell-based, human; details: N87, stomach; MTT, 72 h
Method in brief: as §1

[13] = test system: MCF-7 xenograft tumour; test: Drug efficacy in vivo, MCF-7 breast cancer model; set-up: species or system nude mice; details: positive control
[14] = Mouse weight during in vivo efficacy study; set-up: species or system nude mice; details: during the nine days of treatment
[15] = test system: MCF-7 xenograft tumour; test: Pathological tissue sections; type: in vivo, nude mice; details: positive control group, cisplatin 5 mg kg^−1
Method in brief: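 Tumour-bearing nude mice were anaesthetised and killed after the 9-day dosing. Heart, liver, spleen, lung, kidney, brain and tumour were fixed in 10% formalin, embedded in paraffin, cut into 4 μm sections and stained with haematoxylin–eosin.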

[16] = cisplatin; cited from earlier work

N.N.[Cl][Pt][Cl] [Cisplatin, cis-platinum, reference compound]
IC50 [1]: 3.04 ± 0.17 µM
IC50 [2]: 12.8 ± 0.58 µM
IC50 [3]: 11.2 ± 0.6 µM
IC50 [4]: 15.4 ± 0.83 µM
IC50 [5]: 7.39 ± 0.25 µM
IC50 [6]: 3.03 ± 0.24 µM
IC50 [7]: 12.9 ± 0.96 µM
IC50 [8]: 4.71 ± 0.17 µM
IC50 [9]: 2820 ± 140 nM
IC50 [10]: 5.28 ± 0.18 µM
IC50 [11]: 4.15 ± 0.3 µM
IC50 [12]: 8.35 ± 0.3 µM
Tumour weight (mean) ([13]; group E, cisplatin 5 mg kg^−1 tail vein for 9 days): 299.53 ± 109.60
Inhibition rate (IR) determined as tumour weight ([13]; cisplatin 5 mg kg^−1 for 9 days): 64.10%
mouse weight course (in words) [14]: obvious weight loss
tumour histopathology [15]: a large amount of tumour cell necrosis with nucleolysis
AUC0→t [16]: 36 000 μg L^−1 h
CL [16]: 0.23 L·kg/h
